In ChEMBL document CHEMBL4371006, “Discovery of N-[4-(Quinolin-4-yloxy)phenyl]benzenesulfonamides as Novel AXL Kinase Inhibitors” (J Med Chem, 2018):
Converted amounts (≈) assume the structure as drawn.

Columns and labels:
[1] = Stability in mouse plasma assessed as parent compound remaining; type: ADME, cell-free
[2] = target: Cyclin-G-associated kinase (Homo sapiens, UniProt O14976); assay: Binding affinity to GAK in SILAC-labeled human MDA-MB-231 cells lysate by mass spectrometry based kinAffinity assay; type: subcellular
Procedure, shortened: (§1)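 Chemical proteomics: MDA-MB-231 lysate bound to matrix of immobilized broad kinase inhibitors at several densities (BC50), then competed with increasing free compound (CC50); proteins quantified by mass spectrometry, Kd via Cheng-Prusoff. Two competition formats run in parallel to check equilibrium.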

[3] = Efflux ratio of apparent permeability from basolateral to apical side over apical to basolateral side in human Caco2 cells at 10 uM after 2 hrs by LC-MS/MS analysis; type: ADME, cell-based; conditions: Caco-2
Procedure, shortened: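 Caco-2 monolayers differentiated 3 weeks, integrity checked by Lucifer yellow transport. Compound at 10 µM for 2 h; apical transport buffer (glucose, 10 mM HEPES, HBSS, pH 6.5, 100 µM Lucifer yellow), basolateral buffer pH 7.4. Papp = (dQ/dt)/C0A; efflux ratio = Papp(B→A)/Papp(A→B).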

[4] = target: Serine/threonine-protein kinase MARK2 (Homo sapiens, UniProt Q7KZI7); assay: Binding affinity to MARK2 in SILAC-labeled human MDA-MB-231 cells lysate by mass spectrometry based kinAffinity assay; type: subcellular; procedure, shortened: as §1
[5] = Protein binding in mouse plasma; type: ADME, cell-free; conditions: read-out: PPB (converted)
[6] = target: Tyrosine-protein kinase CSK (Homo sapiens, UniProt P41240); assay: Binding affinity to CSK in SILAC-labeled human MDA-MB-231 cells lysate by mass spectrometry based kinAffinity assay; type: subcellular; procedure, shortened: as §1
[7] = Clearance in mouse at 1 to 2 mg/kg, iv by LC/MS/MS analysis; type: ADME, organism-based; conditions: in vivo
[8] = target: MAP/microtubule affinity-regulating kinase 3 (Homo sapiens, UniProt P27448); assay: Binding affinity to MARK3 in SILAC-labeled human MDA-MB-231 cells lysate by mass spectrometry based kinAffinity assay; type: subcellular; procedure, shortened: as §1
[9] = target: 5'-AMP-activated protein kinase subunit beta-1 (Homo sapiens, UniProt Q9Y478); assay: Binding affinity to PRKAB1 in SILAC-labeled human MDA-MB-231 cells lysate by mass spectrometry based kinAffinity assay; type: subcellular
Procedure, shortened: (§2)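 MDA-MB-231 lysate applied to KinAffinity matrix of immobilized broadband kinase inhibitors at graded densities to obtain BC50 per target. Competition then run with increasing free compound to give CC50; Kd derived by Cheng-Prusoff. Two competition experiments in parallel to check equilibrium, one with lysate pre-incubated with compound before adding matrix. Quantitation by mass spectrometry.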

[10] = AUC (0 to infinity) in mouse at 1 to 2 mg/kg, iv by LC/MS/MS analysis; type: ADME, organism-based; conditions: in vivo
Procedure, shortened: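 Male ICR mice (27 ± 5 g, n = 3) dosed iv via tail vein at 2 or 1 mg/kg in 30% PEG400/5% ethanol in water. Jugular blood (0.3 mL, heparin) sampled at set times over 24 h or more; plasma separated, acetonitrile-precipitated, drug quantified by LC/MS/MS; parameters from noncompartmental-type software estimation.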

[11] = target: Epidermal growth factor receptor (Homo sapiens, UniProt P00533); assay: Binding affinity to EGFR in SILAC-labeled human MDA-MB-231 cells lysate by mass spectrometry based kinAffinity assay; type: subcellular; procedure, shortened: as §1
[12] = Intrinsic clearance in human liver microsomes at 5 uM after 60 mins in presence of NADPH by LC-MS/MS analysis; type: ADME, Microsome; conditions: read-out: CLH
Procedure, shortened: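 Compound at 5 µM with 1 mg/mL human or mouse liver microsomes plus an NADPH-regenerating system, in 100 mM potassium phosphate at 37°C. Reactions were stopped with acetonitrile at sampling times. Percent remaining versus time 0 was measured by HPLC, in duplicate.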

[13] = Protein binding in human plasma; type: ADME, cell-free; conditions: read-out: PPB (converted)
[14] = target: Serine/threonine-protein kinase PLK4 (Homo sapiens, UniProt O00444); assay: Binding affinity to PLK4 in SILAC-labeled human MDA-MB-231 cells lysate by mass spectrometry based kinAffinity assay; type: subcellular; procedure, shortened: as §2
[15] = Initial plasma concentration in mouse at 1 to 2 mg/kg, iv by LC/MS/MS analysis; type: ADME, organism-based
Procedure, shortened: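 Male ICR mice (n = 3) dosed iv via the tail vein at 2 or 1 mg/kg in 30% PEG400 and 5% ethanol in water. Jugular blood was collected into heparin and the plasma separated. Plasma levels were measured by LC/MS/MS after acetonitrile precipitation, and parameters were derived by noncompartmental software.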

[16] = target: Receptor-interacting serine/threonine-protein kinase 2 (Homo sapiens, UniProt O43353); assay: Binding affinity to RIPK2 in SILAC-labeled human MDA-MB-231 cells lysate by mass spectrometry based kinAffinity assay; type: subcellular; procedure, shortened: as §2
Activin receptor type-1 = Activin receptor type-1 (Homo sapiens, UniProt Q04771); assay: Binding affinity to ACVR1 in SILAC-labeled human MDA-MB-231 cells lysate by mass spectrometry based kinAffinity assay; type: subcellular; procedure, shortened: as §1
[17] = target: Serine/threonine-protein kinase Nek1 (Homo sapiens, UniProt Q96PY6); assay: Binding affinity to NEK1 in SILAC-labeled human MDA-MB-231 cells lysate by mass spectrometry based kinAffinity assay; type: subcellular; procedure, shortened: as §2
[18] = Solubility of the compound […] after 24 hrs by UV-based HPLC analysis; type: physicochemical; conditions: DMSO
Procedure, shortened: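 Solubility in water: DMSO stock aliquots diluted into water, shaken 24 h at room temperature, filtered through 0.45 µm nylon, then quantified by HPLC-UV with a C18 column and 70% ACN. Run in triplicate.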

[19] = target: Mitogen-activated protein kinase kinase kinase 20 (Homo sapiens, UniProt Q9NYL2); assay: Binding affinity to ZAK in SILAC-labeled human MDA-MB-231 cells lysate by mass spectrometry based kinAffinity assay; type: subcellular; procedure, shortened: as §2
[20] = target: Proto-oncogene tyrosine-protein kinase Src (Homo sapiens, UniProt P12931); assay: Binding affinity to SRC in SILAC-labeled human MDA-MB-231 cells lysate by mass spectrometry based kinAffinity assay; type: subcellular; procedure, shortened: as §2
[21] = target: Tyrosine-protein kinase Fer (Homo sapiens, UniProt P16591); assay: Binding affinity to FER in SILAC-labeled human MDA-MB-231 cells lysate by mass spectrometry based kinAffinity assay; type: subcellular; procedure, shortened: as §1
[22] = target: Tyrosine-protein kinase Fyn (Homo sapiens, UniProt P06241); assay: Binding affinity to FYN in SILAC-labeled human MDA-MB-231 cells lysate by mass spectrometry based kinAffinity assay; type: subcellular; procedure, shortened: as §1
[23] = target: 5'-AMP-activated protein kinase subunit beta-2 (Homo sapiens, UniProt O43741); assay: Binding affinity to PRKAB2 in SILAC-labeled human MDA-MB-231 cells lysate by mass spectrometry based kinAffinity assay; type: subcellular; procedure, shortened: as §2
[24] = Apparent permeability from basolateral to apical side in human Caco2 cells at 10 uM after 2 hrs by LC-MS/MS analysis; type: ADME, cell-based; conditions: Caco-2
Procedure, shortened: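 Caco-2 cells differentiated three weeks in 96-well format, monolayer integrity checked by Lucifer yellow transport. Compound at 10 µM for 2 h; apical buffer HBSS/10 mM HEPES/glucose pH 6.5 with 100 µM Lucifer yellow, basolateral buffer pH 7.4. Papp = (dQ/dt)/C0A; efflux ratio Papp(B→A)/Papp(A→B).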

[25] = target: Tyrosine-protein kinase Yes (Homo sapiens, UniProt P07947); assay: Binding affinity to YES in SILAC-labeled human MDA-MB-231 cells lysate by mass spectrometry based kinAffinity assay; type: subcellular; procedure, shortened: as §2
Chain of Tyrosine-protein kinase Yes (P07947 whole entry): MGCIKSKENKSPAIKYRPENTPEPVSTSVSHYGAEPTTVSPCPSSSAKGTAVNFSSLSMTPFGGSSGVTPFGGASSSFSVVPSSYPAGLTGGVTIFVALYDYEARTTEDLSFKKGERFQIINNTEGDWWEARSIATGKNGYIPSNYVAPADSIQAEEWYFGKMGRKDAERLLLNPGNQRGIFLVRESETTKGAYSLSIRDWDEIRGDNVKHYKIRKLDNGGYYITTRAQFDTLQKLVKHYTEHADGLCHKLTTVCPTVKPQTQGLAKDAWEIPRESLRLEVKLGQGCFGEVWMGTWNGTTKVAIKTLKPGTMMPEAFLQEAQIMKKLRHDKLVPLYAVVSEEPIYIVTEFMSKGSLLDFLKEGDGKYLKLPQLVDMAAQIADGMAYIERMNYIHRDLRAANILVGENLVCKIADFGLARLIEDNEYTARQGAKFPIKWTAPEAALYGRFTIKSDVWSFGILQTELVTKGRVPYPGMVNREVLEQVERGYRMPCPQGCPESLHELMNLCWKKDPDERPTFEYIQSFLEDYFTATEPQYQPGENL

Chain of Serine/threonine-protein kinase PLK4 (O00444 whole entry): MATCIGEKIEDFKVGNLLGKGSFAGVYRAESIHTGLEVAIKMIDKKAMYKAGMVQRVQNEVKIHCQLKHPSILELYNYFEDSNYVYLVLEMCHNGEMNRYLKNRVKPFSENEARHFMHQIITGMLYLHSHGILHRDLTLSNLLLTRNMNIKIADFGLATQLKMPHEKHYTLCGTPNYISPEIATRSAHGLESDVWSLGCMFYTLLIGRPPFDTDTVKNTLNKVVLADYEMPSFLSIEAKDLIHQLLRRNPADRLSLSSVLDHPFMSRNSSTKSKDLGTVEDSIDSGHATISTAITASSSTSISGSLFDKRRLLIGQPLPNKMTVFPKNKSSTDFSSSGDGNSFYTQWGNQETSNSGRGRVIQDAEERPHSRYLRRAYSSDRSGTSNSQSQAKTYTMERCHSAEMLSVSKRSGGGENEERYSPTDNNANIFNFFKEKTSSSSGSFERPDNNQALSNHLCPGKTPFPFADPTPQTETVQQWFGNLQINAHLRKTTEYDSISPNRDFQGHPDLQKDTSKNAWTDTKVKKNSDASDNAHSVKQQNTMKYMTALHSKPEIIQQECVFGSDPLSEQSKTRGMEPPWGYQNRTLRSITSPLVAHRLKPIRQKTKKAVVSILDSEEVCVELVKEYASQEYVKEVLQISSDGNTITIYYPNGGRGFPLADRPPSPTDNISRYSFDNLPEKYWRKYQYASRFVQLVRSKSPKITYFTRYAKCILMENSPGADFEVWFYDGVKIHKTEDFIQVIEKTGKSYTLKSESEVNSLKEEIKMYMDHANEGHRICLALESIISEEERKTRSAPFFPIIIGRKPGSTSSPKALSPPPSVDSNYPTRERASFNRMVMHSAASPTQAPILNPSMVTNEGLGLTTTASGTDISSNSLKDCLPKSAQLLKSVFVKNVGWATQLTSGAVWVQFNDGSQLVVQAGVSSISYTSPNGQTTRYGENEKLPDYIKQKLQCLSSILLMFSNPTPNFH
Chain of 5'-AMP-activated protein kinase subunit beta-2 (O43741 whole entry): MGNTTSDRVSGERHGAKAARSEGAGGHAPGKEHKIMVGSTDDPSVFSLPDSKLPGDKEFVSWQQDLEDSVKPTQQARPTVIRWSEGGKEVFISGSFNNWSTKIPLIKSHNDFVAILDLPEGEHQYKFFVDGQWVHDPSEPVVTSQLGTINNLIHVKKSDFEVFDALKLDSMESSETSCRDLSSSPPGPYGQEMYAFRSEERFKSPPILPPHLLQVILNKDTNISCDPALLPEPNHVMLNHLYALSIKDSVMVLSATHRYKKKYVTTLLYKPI
Chain of Cyclin-G-associated kinase (O14976 whole entry): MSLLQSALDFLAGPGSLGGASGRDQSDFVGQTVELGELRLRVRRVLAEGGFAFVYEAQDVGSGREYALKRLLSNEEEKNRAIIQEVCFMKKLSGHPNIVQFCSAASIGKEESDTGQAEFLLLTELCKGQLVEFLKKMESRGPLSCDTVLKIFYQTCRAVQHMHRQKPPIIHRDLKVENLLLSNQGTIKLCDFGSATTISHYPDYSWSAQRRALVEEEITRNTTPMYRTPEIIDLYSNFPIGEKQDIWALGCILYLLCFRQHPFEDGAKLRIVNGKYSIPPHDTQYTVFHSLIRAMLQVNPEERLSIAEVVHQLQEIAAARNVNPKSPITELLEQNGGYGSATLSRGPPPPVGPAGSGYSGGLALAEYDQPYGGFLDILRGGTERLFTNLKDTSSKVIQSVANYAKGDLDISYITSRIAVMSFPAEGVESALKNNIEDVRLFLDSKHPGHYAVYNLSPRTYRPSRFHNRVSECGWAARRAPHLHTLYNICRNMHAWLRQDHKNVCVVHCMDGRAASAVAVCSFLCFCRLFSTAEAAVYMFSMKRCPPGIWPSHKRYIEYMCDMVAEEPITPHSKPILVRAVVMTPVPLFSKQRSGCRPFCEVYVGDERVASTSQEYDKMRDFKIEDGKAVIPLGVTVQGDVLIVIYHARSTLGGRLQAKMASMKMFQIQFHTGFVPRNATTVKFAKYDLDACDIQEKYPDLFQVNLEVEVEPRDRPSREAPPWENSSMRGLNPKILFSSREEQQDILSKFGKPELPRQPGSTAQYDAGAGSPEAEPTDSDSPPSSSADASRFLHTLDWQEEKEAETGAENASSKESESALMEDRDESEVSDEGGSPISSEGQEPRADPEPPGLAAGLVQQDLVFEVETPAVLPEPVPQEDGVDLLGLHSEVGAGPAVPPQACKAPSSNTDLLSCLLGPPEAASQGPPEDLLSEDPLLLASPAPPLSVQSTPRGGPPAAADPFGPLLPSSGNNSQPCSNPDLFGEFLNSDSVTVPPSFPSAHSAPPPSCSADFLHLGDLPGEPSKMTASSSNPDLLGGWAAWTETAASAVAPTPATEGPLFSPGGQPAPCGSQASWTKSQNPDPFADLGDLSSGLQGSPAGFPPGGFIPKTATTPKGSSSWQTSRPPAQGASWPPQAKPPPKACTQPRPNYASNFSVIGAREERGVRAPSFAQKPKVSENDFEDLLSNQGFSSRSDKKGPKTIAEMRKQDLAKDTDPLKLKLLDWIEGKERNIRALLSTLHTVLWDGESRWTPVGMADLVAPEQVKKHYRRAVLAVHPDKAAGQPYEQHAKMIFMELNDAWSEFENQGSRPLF
Chain of Epidermal growth factor receptor (P00533 whole entry): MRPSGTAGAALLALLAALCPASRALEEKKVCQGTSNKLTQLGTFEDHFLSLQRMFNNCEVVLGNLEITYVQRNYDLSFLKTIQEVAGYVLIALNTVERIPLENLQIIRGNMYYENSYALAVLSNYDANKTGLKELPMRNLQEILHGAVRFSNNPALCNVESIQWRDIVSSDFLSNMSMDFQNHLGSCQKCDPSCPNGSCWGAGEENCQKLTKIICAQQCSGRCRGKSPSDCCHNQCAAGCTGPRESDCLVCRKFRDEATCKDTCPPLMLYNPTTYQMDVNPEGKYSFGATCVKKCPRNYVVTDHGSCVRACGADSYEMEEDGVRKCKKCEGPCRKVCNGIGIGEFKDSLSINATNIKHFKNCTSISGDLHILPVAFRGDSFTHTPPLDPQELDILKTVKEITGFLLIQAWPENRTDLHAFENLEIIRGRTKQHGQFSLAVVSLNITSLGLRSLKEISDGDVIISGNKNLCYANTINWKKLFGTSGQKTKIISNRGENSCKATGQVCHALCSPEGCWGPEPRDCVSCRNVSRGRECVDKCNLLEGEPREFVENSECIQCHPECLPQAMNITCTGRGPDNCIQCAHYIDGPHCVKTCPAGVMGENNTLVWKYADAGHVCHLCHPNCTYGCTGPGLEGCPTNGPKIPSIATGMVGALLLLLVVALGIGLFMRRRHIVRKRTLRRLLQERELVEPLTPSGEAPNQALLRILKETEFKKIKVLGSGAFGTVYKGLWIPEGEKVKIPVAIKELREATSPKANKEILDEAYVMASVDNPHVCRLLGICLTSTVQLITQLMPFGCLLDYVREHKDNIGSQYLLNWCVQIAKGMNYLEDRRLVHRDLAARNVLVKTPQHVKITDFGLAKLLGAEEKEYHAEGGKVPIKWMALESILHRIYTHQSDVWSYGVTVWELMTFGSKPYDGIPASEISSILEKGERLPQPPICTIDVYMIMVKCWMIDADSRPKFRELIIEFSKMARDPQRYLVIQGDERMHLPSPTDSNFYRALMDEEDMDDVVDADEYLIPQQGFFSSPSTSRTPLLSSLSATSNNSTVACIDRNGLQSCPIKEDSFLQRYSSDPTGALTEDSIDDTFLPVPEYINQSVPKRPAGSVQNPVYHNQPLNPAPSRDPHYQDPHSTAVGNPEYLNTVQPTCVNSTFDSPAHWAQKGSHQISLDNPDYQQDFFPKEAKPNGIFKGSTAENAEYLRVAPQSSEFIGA
Chain of 5'-AMP-activated protein kinase subunit beta-1 (Q9Y478 whole entry): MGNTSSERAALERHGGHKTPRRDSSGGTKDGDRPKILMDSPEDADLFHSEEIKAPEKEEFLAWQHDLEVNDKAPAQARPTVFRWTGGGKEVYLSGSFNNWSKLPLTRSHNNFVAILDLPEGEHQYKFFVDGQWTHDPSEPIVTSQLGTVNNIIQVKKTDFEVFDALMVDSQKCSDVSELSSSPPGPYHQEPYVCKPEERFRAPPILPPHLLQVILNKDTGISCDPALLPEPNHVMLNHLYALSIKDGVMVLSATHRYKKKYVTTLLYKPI
Chain of Tyrosine-protein kinase CSK (P41240 whole entry): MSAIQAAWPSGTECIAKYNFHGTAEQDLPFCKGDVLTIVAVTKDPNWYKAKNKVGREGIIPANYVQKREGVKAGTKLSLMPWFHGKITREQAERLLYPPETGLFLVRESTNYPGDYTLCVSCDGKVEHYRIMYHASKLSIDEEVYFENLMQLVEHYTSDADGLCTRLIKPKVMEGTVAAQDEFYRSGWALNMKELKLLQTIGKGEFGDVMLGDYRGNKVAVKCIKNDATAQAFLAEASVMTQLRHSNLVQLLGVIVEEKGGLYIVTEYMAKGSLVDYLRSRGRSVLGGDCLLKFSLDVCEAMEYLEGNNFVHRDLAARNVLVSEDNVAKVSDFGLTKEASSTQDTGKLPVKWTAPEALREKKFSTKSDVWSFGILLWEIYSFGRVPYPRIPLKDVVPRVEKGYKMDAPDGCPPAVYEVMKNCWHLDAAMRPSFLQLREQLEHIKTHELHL

With COc1cc2c(Oc3ccc(NS(=O)(=O)c4cc(F)ccc4F)cc3F)ccnc2cc1OCCCN1CCN(C)CC1 the Stability [1] was 108%, the “Kd(free)” value [2] was 2448 nM and the efflux ratio at 2 h, 10 µM [3] was 2.3. For the same compound, the “Kd(free)” value [4] was 4455 nM, the fraction unbound [5] was 0.028 and the “Kd(free)” value [6] was 270 nM. For the same compound, the clearance [7] was 6.67 mL/min/kg, the “Kd(free)” value [8] was 3854 nM and the “Kd(free)” value [9] was 1257 nM. For the same compound, the AUC(0-inf) [10] was 2650 ng·h/mL, the “Kd(free)” value [11] was 122 nM and the microsomal CLint at 5 µM [12] was 60.5 µL/min/mg. The fraction unbound [13] was 0.009, the “Kd(free)” value [14] was 53 nM and the C0 [15] was 310 ng/mL. The “Kd(free)” value [16] was 43 nM, the “Kd(free)” value (Activin receptor type-1) was 52 nM and the “Kd(free)” value [17] was 5146 nM. For the same compound, the solubility at 24 h [18] was 68.8 µM (≈ 42.4 µg/mL), the “Kd(free)” value [19] was 1180 nM and the “Kd(free)” value [20] was 254 nM. For the same compound, the “Kd(free)” value [21] was 679 nM, the “Kd(free)” value [22] was 64 nM and the “Kd(free)” value [23] was 969 nM. For the same compound, the Papp B→A at 2 h, 10 µM [24] was 17 ×10⁻⁶ cm/s and the “Kd(free)” value [25] was 178 nM.
With COc1cc2c(Oc3ccc(NS(=O)(=O)c4c(F)cccc4F)cc3F)ccnc2cc1OCCCN1CCN(C)CC1 the “Kd(free)” value [2] was 4166 nM, the “Kd(free)” value [4] was 7086 nM and the “Kd(free)” value [6] was 30 nM. The “Kd(free)” value [8] was 5622 nM, the “Kd(free)” value [9] was 2279 nM and the “Kd(free)” value [11] was 16 nM. The “Kd(free)” value [14] was 48 nM, the “Kd(free)” value [16] was 17 nM and the “Kd(free)” value (Activin receptor type-1) was > 70 nM. The “Kd(free)” value [17] was 5043 nM, the “Kd(free)” value [19] was 3210 nM and the “Kd(free)” value [20] was 96 nM. For the same compound, the “Kd(free)” value [21] was 304 nM, the “Kd(free)” value [22] was 38 nM and the “Kd(free)” value [23] was 1907 nM. For the same compound, the “Kd(free)” value [25] was 40 nM.
Work on COc1cc2c(Oc3ccc(NS(=O)(=O)c4cc(F)ccc4F)cc3F)ccnc2cc1OCCCN1CCCC(C)C1 (configuration not stated) yielded a Stability [1] of 98.8%, an efflux ratio at 2 h, 10 µM [3] of 6.6 and a fraction unbound [5] of 0.041. For the same compound, the clearance [7] was 11.7 mL/min/kg, the AUC(0-inf) [10] was 1400 ng·h/mL and the microsomal CLint at 5 µM [12] was 18.3 µL/min/mg. For the same compound, the fraction unbound [13] was 0.015, the C0 [15] was 216 ng/mL and the solubility at 24 h [18] was 18 µM (≈ 11.1 µg/mL). It also gave a Papp B→A at 2 h, 10 µM [24] of 14.6 ×10⁻⁶ cm/s.
